Data on two compounds can be found in ChEMBL document CHEMBL5331120, “Stapled β-Hairpin Antimicrobial Peptides with Improved Stability and Activity against Drug-Resistant Gram-Negative Bacteria” (J Med Chem, 2023).

The MIC is the smallest concentration in the dilution series that meets the test's criterion for growth inhibition.

Data set [1] has as its system Escherichia coli. The data set can be described thus: Bactericidal activity against Escherichia coli ATCC 25922 assessed as cell killing at 1 times MIC measured after 6 hrs relative to control. The data set is classed as functional. The method in brief: (§1)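 Time-kill against E. coli ATCC 25922 at 1× and 2× MIC, counted as CFU/mL over time. Limit of detection 50 CFU/mL; experiments repeated two times.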

For data set [2], the system named is Escherichia coli. The data set can be described thus: Bactericidal activity against Escherichia coli ATCC 25922 assessed as cell killing at 2 times MIC measured after 3 hrs relative to control. The data set is classed as functional. The method, boiled down:
as §1

Data set [3] concerns Cell membrane. The data set can be described thus: Induction of inner membrane permeabilization in Escherichia coli ATCC 25922 assessed as SYTOX green uptake at 1 times MIC incubated for 1 hr by fluorescence based microplate reader analysis relative to control. The method in brief: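 Exponential-phase cells washed twice in PBS pH 7, resuspended to OD600 0.4; equal volume SYTOX green (4 μM) added, 5 min. Peptide added (4, 8, 16 μM), 1 h at 37 °C with shaking. Fluorescence ex 488/em 523 nm; % uptake computed from untreated (F0) and positive-control peptide BTT1 (Fmax) signals. Three repeats.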

Data set [4] concerns Escherichia coli. The data set can be described thus: Induction of membrane morphological changes in Escherichia coli ATCC 25922 at 16 uM measured after 1 hr by TEM analysis. The data set is classed as functional, organism-based.
Data set [5] has as its target Trypsin (Homo sapiens, UniProt P07477+P07478+P35030). Description: Stability of compound assessed as trypsin (unknown origin) mediated compound degradation by measuring parent compound remaining measured after 1.5 hrs by RP-HPLC analysis. The data set is classed as ADME, protein assay. The note with it: trypsin, read-out: Stability. The method, boiled down:
(§2)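 Peptide with trypsin at a 1:2000 trypsin/peptide molar ratio, 37 °C, sampled at 15, 30, 60 and 90 min. Reaction stopped with an equal volume of 50% acetonitrile/1% TFA. Analysed on C18 RP-HPLC with UV at 220 nm; intact peptide given as % of AUC.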

For data set [6], the system named is Escherichia coli. Description: Antimicrobial activity against Escherichia coli ATCC 25922 assessed as inhibition of bacterial growth compound pretreated for 1 hr with trypsin and measured after 18 hrs by broth microdilution method. The data set is classed as functional, organism-based. The method in brief:
(§3)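 Peptide incubated with trypsin at a 1:2000 trypsin/peptide molar ratio (e.g., 1 mM peptide with 0.5 μM trypsin), 37 °C, 1 h. Reaction stopped at 80 °C for 10 min, then serially diluted against E. coli in MHB broth microdilution. Inoculum 3 × 10^5 CFU/mL, 37 °C, 120 rpm, 18 h, read by OD600, triplicates. Fold change in MIC taken versus untreated control.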

The subject of data set [7] is Escherichia coli. The data set can be described thus: Antimicrobial activity against Escherichia coli ATCC 25922 assessed as inhibition of bacterial growth incubated for 18 hrs in presence of 10% fetal bovine serum by broth microdilution method. The data set is classed as functional, organism-based. The method in brief:
(§4)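 E. coli broth microdilution in MHB containing 10% fetal bovine serum. Inoculum 3 × 10^5 CFU/mL, diluted from an OD600 0.07 suspension. Incubated 18 h at 37 °C with 120 rpm shaking, OD600 read, triplicates. Fold change in MIC calculated against control MIC.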

Data set [8] relates to Pseudomonas aeruginosa. The data set can be described thus: Antimicrobial activity against Pseudomonas aeruginosa ATCC 9027 assessed as inhibition of bacterial growth incubated for 18 hrs by broth microdilution method. The data set is classed as functional. The method, boiled down:
(§5)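 Standard broth microdilution in MHB. Overnight culture (37 °C, 120 rpm) adjusted to OD600 0.07 and diluted 1000× to 3 × 10^5 CFU/mL. Peptides serially diluted in triplicate, 18 h at 37 °C with 120 rpm shaking. Growth read as OD600; MIC is the lowest concentration with no visible growth. Colistin served as control for Gram-negatives, vancomycin for S. aureus.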
Background: Broth dilution looks for growth in wells or tubes with falling amounts of substance.

Data set [9] relates to Escherichia coli. Description: Induction of membrane morphological changes in Escherichia coli ATCC 25922 at 16 uM measured after 3 to 6 hrs by TEM analysis. The data set is classed as functional, organism-based. The note with it: time 3-6 hrs.
The test system of data set [10] is Escherichia coli. Description: Antimicrobial activity against colistin resistant Escherichia coli clinical isolate R1 harboring mcr-1 gene assessed as inhibition of bacterial growth incubated for 18 hrs by broth microdilution method. The data set is classed as functional, organism-based. The method, boiled down:
(§6)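 Overnight MHB culture (37 °C, 120 rpm) adjusted to OD600 0.07 (~10^8 CFU/mL), then diluted 1000× to 3 × 10^5 CFU/mL. Peptides serially diluted with the bacterial suspension in triplicate, shaken at 37 °C, 120 rpm for 18 h, then OD600 read. MIC is the lowest concentration with no visible growth. Colistin as positive control.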

For data set [11], the system named is Escherichia coli. Description: Antimicrobial activity against Escherichia coli ATCC 25922 assessed as inhibition of bacterial growth incubated for 18 hrs by broth microdilution method. The data set is classed as functional. The method, boiled down: as §5
The subject of data set [12] is Erythrocyte. Description: Hemolytic activity in human RBC upto 128 uM incubated for 1 hr by absorbance based analysis. The data set is classed as toxicity, cell-based. The method in brief: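 Washed human RBCs from healthy volunteers at 4% in PBS. Peptide at 4–128 μM, 37 °C for 1 h. Supernatant after 1000g, 10 min spin read at OD540. 1% Triton X-100 gave full lysis; % hemolysis derived and HC50 estimated.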

The test system of data set [13] is Cell membrane. The data set can be described thus: Induction of outer membrane permeabilization in Escherichia coli ATCC 25922 assessed as NPN uptake at 1 times MIC incubated for 1 hr by fluorescence based microplate reader analysis relative to control. The method, boiled down: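 Exponential-phase cells washed twice in PBS pH 7, resuspended to OD600 0.4; equal volume 40 μM NPN added, then equal volume peptide (4, 8, 16 μM). Incubated 1 h at 37 °C with shaking. Fluorescence ex 355/em 405 nm; % uptake relative to no-compound (F0) and colistin 100 μM control (Fmax). Three repeats.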

Data set [14] relates to Escherichia coli. Description: Antimicrobial activity against colistin/carbapenem resistant Escherichia coli clinical isolate R2 harboring mcr-1 and NDM-1 gene assessed as inhibition of bacterial growth incubated for 18 hrs by broth microdilution method. The data set is classed as functional, organism-based. The method in brief: as §6
Data set [15] deals with Staphylococcus aureus. Description: Antimicrobial activity against Staphylococcus aureus ATCC 29737 assessed as inhibition of bacterial growth incubated for 18 hrs by broth microdilution method. The data set is classed as functional, organism-based. The method, boiled down:
as §5

In data set [16] the test system is Escherichia coli. The data set can be described thus: Antimicrobial activity against colistin resistant Escherichia coli clinical isolate R1 harboring mcr-1 gene assessed as fold increase in MIC incubated for 18 hrs by broth microdilution method relative to control. The data set is classed as functional.
In data set [17] the test system is Escherichia coli. Description: Antimicrobial activity against Escherichia coli ATCC 25922 assessed as fold increase in MIC incubated for 18 hrs in presence of 10% fetal bovine serum by broth microdilution method relative to control. The data set is classed as functional. The method, boiled down: as §4
Data set [18] deals with Escherichia coli. Description: Antimicrobial activity against colistin/carbapenem resistant Escherichia coli clinical isolate R2 harboring mcr-1 and NDM-1 gene assessed as fold increase in MIC incubated for 18 hrs by broth microdilution method relative to control. The data set is classed as functional.
Data set [19] has as its system Escherichia coli. Description: Antimicrobial activity against colistin/carbapenem resistant Escherichia coli clinical isolate R3 harboring NDM-7 and OXA-181 gene assessed as fold increase in MIC incubated for 18 hrs by broth microdilution method relative to control. The data set is classed as functional.
The test system of data set [20] is Escherichia coli. Description: Antimicrobial activity against Escherichia coli ATCC 25922 assessed as fold increase in MIC compound pretreated for 1 hr with trypsin and measured after 18 hrs by broth microdilution method relative to control. The data set is classed as functional. Particulars: trypsin pretreatment 1 hr; MIC measured after 18 hrs. The method in brief: as §3

Data set [21] can be described thus: Stability of compound assessed as trypsin (unknown origin) mediated compound degradation by measuring parent compound remaining measured after 1 hr by RP-HPLC analysis. The data set is classed as ADME, protein assay. The note with it: human, read-out: Stability. The method, boiled down: as §2
Data set [22] relates to Escherichia coli. Description: Antimicrobial activity against Escherichia coli ATCC 25922 assessed as fold increase in MIC incubated for 18 hrs in presence of NaCl by broth microdilution method relative to control. The data set is classed as functional. The method in brief: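 MHB broth microdilution against E. coli with 150 mM NaCl added to the medium. Inoculum 3 × 10^5 CFU/mL, 37 °C, 120 rpm, 18 h, OD600 read, triplicates. MIC fold change taken relative to control.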

In brackets after ≈: the same amount, converted by molar mass. Activity calls are given as the source filed them. Where only a bound is given, the exact number is not on record here.

Regarding `CC(C)C[C@@H]1NC(=O)[C@H](CCCCN)NC(=O)CNC(=O)C2CCCN2C(=O)[C@H](CCCCN)NC(=O)[C@H](CC(C)C)NC(=O)[C@H](CCCCN)NC(=O)[C@H](CC(C)C)NC(=O)[C@H](CCCCN)NC(=O)[C@@H](N)CC/C=C/CC[C@@H](C(=O)O)NC(=O)[C@H](CCCCN)NC(=O)[C@H](CC(C)C)NC(=O)[C@H](CCCCN)NC1=O` (single isomer, unassigned), the Activity is 100% in data set [1]; 100% in data set [2]; 80% in data set [3]; “Non-Toxic” in data set [12]; 70% in data set [13]. Further, the result in data set [4] and in data set [15] was inactive. In [5], the remaining at 1.5 h is > 40%. The result in data set [6], in [7], in data set [9], in data set [10] and in data set [14] was Active. Besides, the MIC in data set [8] and in data set [11] was 8 µM (≈ 12.7 µg/mL) each time.

Take H-LKLKLKPGKLKLKL-OH: the “fold change (FC)” value was “>=8” in [16]; 8 in data set [17]; “>=8” in data set [18]; “>=8” in data set [19]; 8 in data set [20]; 32 in data set [22]. Further, the Activity worked out at 80% in data set [3] and 40% in data set [13]. The remaining at 1 h in data set [21] was < 10%. Besides, the result in data set [15] was inactive.
